In ChEMBL document CHEMBL3734652, “Pyrrolo[3,4-c]pyridine-1,3(2H)-diones: A Novel Antimycobacterial Class Targeting Mycobacterial Respiration” (J Med Chem, 2015):
In brackets after ≈: the same amount, converted by molar mass.

Legend:
[1] = Metabolic stability in rat liver microsomes assessed as residual compound at 0.1 uM after 30 mins by LC-MS/MS method in presence or absence of NADPH; type: ADME; conditions: read-out: Stability
[2] = test system: Mycobacterium tuberculosis; assay: Drug metabolism in supernatant of Mycobacterium tuberculosis assessed as formation of 7-Amino-2-benzyl-4-methyl-1,3-dioxo-2,3-dihydro-1H-pyrrolo-[3,4-c]pyridine-6-carboxylic Acid in absence of NADPH; type: ADME, organism-based
Plasma [3] = assay: Drug metabolism in C57/BL6 mouse plasma assessed as formation of 7-Amino-2-benzyl-4-methyl-1,3-dioxo-2,3-dihydro-1H-pyrrolo-[3,4-c]pyridine-6-carboxylic Acid by LC-MS analysis in absence of NADPH; type: ADME, cell-free
[4] = Metabolic stability in mouse liver microsomes assessed as residual compound at 0.1 uM after 30 mins by LC-MS/MS method in presence or absence of NADPH; type: ADME; conditions: read-out: Stability
Liver [5] = assay: Drug metabolism in BALB/c mouse liver microsomes assessed as formation of 7-Amino-2-benzyl-4-methyl-1,3-dioxo-2,3-dihydro-1H-pyrrolo-[3,4-c]pyridine-6-carboxylic Acid at 10 uM after 1 hr by LC-MS analysis in absence of NADPH; type: ADME
[6] = test system: Mycobacterium tuberculosis; assay: Antimicrobial activity against clinical isolates of Mycobacterium tuberculosis SAWC 3906 Atyp-beijing under 7H9 medium assessed as growth inhibition after 14 days by alamar blue assay; type: functional; conditions: 336 h
Vero = assay: Cytotoxicity against African green monkey Vero cells assessed as cell viability by MTT assay; type: cell-based; conditions: Chlorocebus sabaeus
How it was run: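 VERO kidney epithelial cells from African green monkey were exposed to compounds at concentrations up to 100 μM, and IC₅₀ was reported.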

[7] = Metabolic stability in human liver microsomes assessed as residual compound at 0.1 uM after 30 mins by LC-MS/MS method in presence or absence of NADPH; type: ADME; conditions: read-out: Stability
[8] = Kinetic solubility in FaSSIF at pH 6.5 after 2 hours at 25 degC by shake flask method; type: physicochemical; conditions: read-out: Kinetic_solubility
[9] = test system: Mycobacterium tuberculosis; assay: Antimicrobial activity against GFP expressing recombinant Mycobacterium tuberculosis H37RvMA under 7H9 medium assessed as growth inhibition after 14 days by broth microdilution method; type: functional; conditions: 336 h
[10] = test system: Mycobacterium tuberculosis; assay: Antimicrobial activity against Mycobacterium tuberculosis H37RvMA under GAST/Fe medium assessed as growth inhibition after 14 days by alamar blue assay; type: functional; conditions: 336 h
How it was run: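 Broth microdilution in GAST/Fe medium against fully virulent Mtb H37RvMa or its derived strains (cytochrome bd oxidase deletion ΔcydKO; qcrB Ala317Thr point mutant). Plates were incubated 14 days, growth was read by Alamar Blue, and MIC90 was taken as the potency value.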

[11] = test system: Mycobacterium tuberculosis; assay: Antimicrobial activity against clinical isolates of Mycobacterium tuberculosis SAWC 2371 Haarlem under 7H9 medium assessed as growth inhibition after 14 days by alamar blue assay; type: functional; conditions: 336 h
[12] = test system: Mycobacterium tuberculosis; assay: Antimicrobial activity against clinical isolates of Mycobacterium tuberculosis SAWC 3385 Cas1/Delhi under 7H9 medium assessed as growth inhibition after 14 days by alamar blue assay; type: functional; conditions: 336 h
[13] = test system: Mycobacterium tuberculosis; assay: Antimicrobial activity against GFP expressing recombinant Mycobacterium tuberculosis H37RvMA under GAST/Fe medium assessed as growth inhibition after 14 days by broth microdilution method; type: functional; conditions: 336 h
[14] = test system: Mycobacterium tuberculosis; assay: Drug level in supernatant of Mycobacterium tuberculosis treated with Ethyl 7-Amino-2-benzyl-4-methyl-1,3-dioxo-2,3-dihydro-1Hpyrrolo[3,4-c]pyridine-6-carboxylate in absence of NADPH; type: ADME, organism-based
Liver [15] = assay: Drug level in BALB/c mouse liver microsomes treated with 7-Amino-2-benzyl-4-methyl-6-(3-methyl-1,2,4-oxadiazol-5-yl)-1H-pyrrolo[3,4-c]pyridine-1,3(2H)-dione at 10 uM after 1 hr by LC-MS analysis; type: ADME
Plasma [16] = assay: Drug level in C57/BL6 mouse plasma treated with ethyl 7-Amino-2-benzyl-4-methyl-1,3-dioxo-2,3-dihydro-1Hpyrrolo[3,4-c]pyridine-6-carboxylate by LC-MS analysis in absence of NADPH; type: ADME, cell-free
Liver [17] = assay: Drug level in BALB/c mouse liver microsomes treated with ethyl 7-Amino-2-benzyl-4-methyl-1,3-dioxo-2,3-dihydro-1Hpyrrolo[3,4-c]pyridine-6-carboxylate at 10 uM after 1 hr by LC-MS analysis in absence of NADPH; type: ADME
Plasma [18] = assay: Drug metabolism in C57/BL6 mouse plasma treated with 7-Amino-2-benzyl-4-methyl-6-(3-methyl-1,2,4-oxadiazol-5-yl)-1H-pyrrolo[3,4-c]pyridine-1,3(2H)-dione by LC-MS analysis; type: ADME, cell-free
CHO = assay: Cytotoxicity against CHO cells assessed as cell viability by MTT assay; type: cell-based; conditions: Cricetulus griseus

Row | SMILES | remaining at 0.5 h, 0.1 µM [1] | Drug metabolism [2] | Drug metabolism (Plasma [3]) | remaining at 0.5 h, 0.1 µM [4] | Drug metabolism (Liver [5]) | MIC90 [6] | IC50 (Vero) | remaining at 0.5 h, 0.1 µM [7] | solubility kinetic at 2 h [8] | MIC90 [9] | MIC90 [10] | MIC90 [11] | MIC90 [12] | MIC90 [13] | Drug metabolism [14] | Drug metabolism (Liver [15]) | Drug metabolism (Plasma [16]) | Drug metabolism (Liver [17]) | Drug metabolism (Plasma [18]) | IC50 (CHO)
1 | CCOC(=O)c1nc(C)c2c(c1N)C(=O)N(Cc1ccccc1)C2=O | 19% | metabolite_detected | metabolite_detected | 18% | metabolite_detected | < 0.08 µM | > 100 µM | 14% | < 5 µM | > 20 µM | < 0.156 µM | < 0.08 µM | < 0.08 µM | 0.132 µM | – | – | – | – | – | –
2 | Cc1nc(C(=O)O)c(N)c2c1C(=O)N(Cc1ccccc1)C2=O | 71% | – | – | 79% | – | – | – | 64% | 177 µM (≈ 55.1 µg/mL) | – | 3.13 µM (≈ 0.974 µg/mL) | – | – | – | metabolite_detected | metabolite_detected | metabolite_detected | metabolite_detected | metabolite_detected | > 100 µM
